The values below come from ChEMBL document CHEMBL1132176, “Novel A,B,E-ring-modified camptothecins displaying high lipophilicity and markedly improved human blood stabilities” (J Med Chem, 1999).

SMILES strings stand for the structures.

Data set [1] in a line: Equilibrium association (binding) constant interacting with Unilamellar Vesicles of electroneutral DMPC in PBSbuffer at pH 7.4 and 37 C. The class given is ADME. The procedure, abridged: (§1)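 Fluorescence anisotropy titration of 1 μM drug (lactone form) with small unilamellar vesicles, in PBS at pH 7.4 and 37 °C. Anisotropy was read about 1 min after adding drug at each lipid concentration to limit lactone hydrolysis. Adsorption isotherms were constructed, and K was taken from the slopes of double-reciprocal plots, with 10% uncertainty.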

Data set [2] can be described thus: Equilibrium association (binding) constant interacting with Unilamellar Vesicles of negatively charged DMPG in PBS buffer at pH 7.4 and 37 C. The class given is ADME. The procedure, abridged: as §1
The nature of data set [3]: Stability parameter for the compound at a concentration of 1 uM in phosphate-buffered saline(PBS, pH 7.4) after 3h. In kind it is physicochemical. Particulars: read-out: Lactone. The procedure, abridged: (§2)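 Lactone-to-carboxylate hydrolysis followed by HPLC; drug at 1 μM incubated at 37 °C for 3 h in human whole blood, plasma, or PBS (pH 7.4) with or without physiologically relevant levels of HSA or albumin-free RBCs ((5 ± 1) × 10^6 cell/μL). Plasma continuously aerated with blood gas to hold pH 7.5 ± 0.1. Blood kept at 5 °C before start. Value is % lactone remaining.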

Data set [4] is described as follows: Stability parameter for the compound at a concentration of 1 uM in plasma after 3h. Particulars: read-out: Lactone. In kind it is ADME, cell-free. A digest of the protocol:
as §2

Data set [5] in a line: Stability parameter for the compound at a concentration of 1 uM in human serum albumin(HSA) after 3h. The class given is ADME. Particulars: read-out: Lactone. A digest of the protocol:
as §2

Data set [6] can be described thus: Stability parameter for the compound in human blood after 3h. The class given is ADME. As to conditions: read-out: Lactone.
The nature of data set [7]: Stability parameter for the compound at a concentration of 1 uM in red blood cells(RBC) after 3h. The class given is ADME, cell-based. Particulars: read-out: Lactone. A digest of the protocol: as §2
Data set [8] can be described thus: Stability parameter for the compound at a concentration of 1 uM in whole human blood after 3h. In kind it is ADME. Particulars: read-out: Lactone. The procedure, abridged:
as §2

Data set [9] in a line: Stability parameter for the compound in mouse blood after 3h. The class given is ADME. As to conditions: read-out: Lactone. The procedure, abridged:
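Drug was incubated in mouse blood at pH 7.4 and 37 °C for 3 h. Blood was kept at 5 °C after drawing and before the start. The percent lactone remaining was measured by HPLC.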

In the case of `CCC(O)(CC(=O)O)c1cc2n(c(=O)c1CO)Cc1c-2nc2ccc(N)cc2c1[Si](C)(C)C(C)(C)C` (stereo unspecified), the “K DMPC” value in [1] came out at 800 M⁻¹. Also, in data set [2], the “K DMPG” value turned out to be 80 M⁻¹.

`CCC1(O)CC(=O)OCc2c1cc1n(c2=O)Cc2c-1nc1ccccc1c2[Si](C)(C)C(C)(C)C` (stereo unspecified): the remaining at 3 h, 1 µM in data set [3] came to 84.9%; in data set [4] it was 85%; in data set [5] it was 88.1%; in data set [7], 92%; in [8], 86.6%. The remaining at 3 h in data set [6] was 87%; in data set [9] it was 80%. Moreover, the “K DMPC” value in data set [1] was found to be 14000 M⁻¹. Further, in [2], the “K DMPG” value is 19000 M⁻¹.

In the case of `CCC1(O)CC(=O)OCc2c1cc1n(c2=O)Cc2c-1nc1ccc(O)cc1c2[Si](C)(C)C(C)(C)C` (stereo unspecified), the remaining at 3 h, 1 µM was 83.1% in [3]; 61.5% in [4]; 82.9% in [5]; 88.5% in data set [7]; 84.9% in data set [8]. Further, the remaining at 3 h in [6] amounted to 85%; in data set [9], 70%. Besides, in [1], the “K DMPC” value is 8000 M⁻¹. Also, in data set [2], the “K DMPG” value is 4000 M⁻¹.

On to `CCC(O)(CC(=O)O)c1cc2n(c(=O)c1CO)Cc1c-2nc2ccc(O)cc2c1[Si](C)(C)C(C)(C)C` (stereo unspecified), for which, in data set [1], the “K DMPC” value stood at 700 M⁻¹. In addition, the “K DMPG” value in data set [2] stood at 100 M⁻¹.

Regarding `CC[C@@]1(O)C(=O)OCc2c1cc1n(c2=O)Cc2cc3c(CN(C)C)c(O)ccc3nc2-1` [TOPOTECAN], the “K DMPC” value in data set [1] stood at 10 M⁻¹. For the same molecule, the “K DMPG” value in [2] is 50 M⁻¹.

Take `CCC1(O)CC(=O)OCc2c1cc1n(c2=O)Cc2c-1nc1ccc(N)cc1c2[Si](C)(C)C` (stereo unspecified): the remaining at 3 h, 1 µM came out at 82.8% in data set [3]; 40.3% in data set [4]; 81.4% in data set [5]; 84.8% in [7]; 56.4% in data set [8]. The remaining at 3 h in data set [6] was determined as 56%; in data set [9], 72%. The “K DMPC” value in data set [1] turned out to be 1400 M⁻¹. For the same molecule, in [2], the “K DMPG” value worked out at 800 M⁻¹.

Regarding `CC[C@@]1(O)C(=O)OCc2c1cc1n(c2=O)Cc2cc3ccccc3nc2-1` [CAMPTOTHECIN], the remaining at 3 h in data set [6] is 7%; in data set [9] it was 20%. Further, the “K DMPC” value in data set [1] came to 100 M⁻¹. Besides, the “K DMPG” value in [2] was determined as 100 M⁻¹.

For the molecule `CCC1(O)CC(=O)OCc2c1cc1n(c2=O)Cc2c-1nc1ccc(N)cc1c2[Si](C)(C)C(C)(C)C` (stereo unspecified), the remaining at 3 h, 1 µM turned out to be 83.7% in [3]; 71.1% in [4]; 86.8% in data set [5]; 85.5% in [7]; 85.2% in [8]. The figures for the remaining at 3 h in [6] and in data set [9] were 85% and 61%, respectively. For the same molecule, the “K DMPC” value in data set [1] worked out at 9000 M⁻¹. For the same molecule, in data set [2], the “K DMPG” value amounted to 9000 M⁻¹.
